Most compounds without a hit are left out; they make up all but 3.7% or so of the library.
EBI2 antag – EBI2 receptor antagonists, beta-arrestin recruitment, primary screen, cell-based, luminescence, 7a,25-OHC stimulation, uHTS. AID 651636, 2012. 360,000 tested, 0.81% active. G-protein coupled receptor 183 (Homo sapiens), P32249. inhibition, % at 5 µM. 7a,25-OHC stimulated; in the data active = inhibition above about 38%;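 note: enzyme fragment complementation signal reports receptor beta-arrestin coupling in cells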
MC4R antag cAMP – MC4R antagonists of cAMP signaling, primary screen, cell-based, TR-FRET, antagonist arm of biased-ligand search | Melanocortin receptor 4 (Homo sapiens), P32245 | MC4R-expressing cells, MTII-stimulated cAMP, LANCE TR-FRET | inhibition, % at 6.5 µM | 360,000 tested, 0.48% active | AID 540295, 2011;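 active = inhibition above its plate's cutoff, the mean of tested wells on that plate plus 3 SD, cut at about 29% in these data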
Target sequence (P32245 whole entry, looked up): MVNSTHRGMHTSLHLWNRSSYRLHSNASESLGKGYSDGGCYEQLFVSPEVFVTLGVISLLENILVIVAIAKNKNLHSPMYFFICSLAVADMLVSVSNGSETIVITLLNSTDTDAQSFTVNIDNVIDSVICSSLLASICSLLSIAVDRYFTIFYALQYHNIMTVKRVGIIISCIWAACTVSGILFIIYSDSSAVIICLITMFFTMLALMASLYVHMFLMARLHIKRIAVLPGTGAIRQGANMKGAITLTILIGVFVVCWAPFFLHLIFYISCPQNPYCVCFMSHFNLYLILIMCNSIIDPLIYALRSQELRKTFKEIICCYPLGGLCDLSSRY
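Assay system: human MC4R-expressing U2OS cells; reagent: Melanotan II stimulation of cells; dosing: 6.5 µM single dose; timing: compound 30 min, challenge 1 h, detection 1 h; signal: TR-FRET cAMP assay; replicates: one well per compound, no replicates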
MC4R barr agon – MC4R agonists recruiting beta-arrestin, primary screen, cell-based, luminescence, agonist arm of biased-ligand search; 360,000 tested, 0.98% active; Melanocortin receptor 4 (Homo sapiens), P32245; U2OS MC4R beta-arrestin complementation; percent of melanotan II response, DMSO zero; AID 540308, 2011; activation, % at 8.9 µM;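 active = activation above a per-plate cutoff, the mean activation of sample wells on that plate plus 3 SD, cut at about 8% in these data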
Exocytosis inh – LAMP-1 surface exposure blockers, TALL-104 cells – cell-based, flow cytometry, MLPCN library, primary screen | 360,000 tested, 0.66% active | inhibition, % at 10 µM | TALL-104 LAMP-1 surface exposure; cells stimulated with thapsigargin and PMA;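 active = inhibition above about 55%, limit read from the data; inconclusive = no clear call, values can overlap the other calls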
Myeloid diff 2 – induction of myeloid progenitor differentiation, primary screen, cell-based, flow cytometry, MLPCN library; calls only at 10 µM; ER-HoxA9 myeloid progenitors, lysozyme-GFP differentiation; 360,000 tested, 1% active;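 active = normalized GFP-positive differentiation at or above the plate's own cutoff, the solvent-only control mean plus 3 SD; inconclusive = no clear call, values can overlap the other calls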;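 note: cells exposed to compound for four days before flow analysis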
A number is an active result; – = inactive; ? = inconclusive; · = no result given; + = active, no number; ! = not confirmed by another sample.

SMILES	EBI2 antag	MC4R antag cAMP	MC4R barr agon	Exocytosis inh	Myeloid diff 2
Cc1ccccc1Nc1nc(N)nc(CN2CCN(C(=O)c3ccccc3)CC2)n1	–	–	–	–	–
Cc1ccc(-c2nnn(CC(=O)Nc3ccc(S(=O)(=O)N4CCC(C)CC4)cc3)n2)cc1	–	–	13	–	–
Cc1cccc(Nc2nc(-c3ccc(O)cc3O)cs2)n1	–	–	9.4	–	–
O=C1CCC(C(=O)N2CCSCC2)CN1CCc1ccccc1 (stereo not drawn)	–	–	–	–	–
Cc1sc2c3ccsc3ccc2[n+]1C	–	–	–	56	–
CC(=O)Oc1ccc(C(=O)Nc2ccc(S(=O)(=O)NCC3CCCO3)cc2)cc1 (stereo not drawn)	–	–	–	–	–
CS(=O)(=O)N1CCC(C(=O)Nc2cccc(C(F)(F)F)c2)CC1	–	–	–	–	–
Cc1ccc(C2NC(=S)NC3=C2C(=O)CC(C)(C)C3)cc1 (stereo not drawn)	–	–	–	–	–
O=C(CCCN1C(=O)/C(=C/c2ccccc2Cl)SC1=S)NCCCN1CCOCC1	–	–	–	–	–
O=C(/C=C\c1ccc(-c2ccccc2)o1)c1ccccc1	–	–	–	86	–
CC(=O)Nc1cc(-c2cccc(F)c2)cn2c(-c3ccccc3)cnc12	–	–	9.4	–	–
Cc1ccc(Sc2c(C)nn(C(=O)c3cccc(S(=O)(=O)N4CCOCC4)c3)c2C)cc1	–	–	9.2	–	–
O=C(NCCN1C(=O)S/C(=C\c2ccc(F)cc2)C1=O)c1cccc(S(=O)(=O)N2CCOCC2)c1	–	–	–	–	–
O=C(Nc1ccc(N2C(=O)CCC2=O)cc1Cl)c1cccs1	–	–	–	–	–
O=c1[nH]c2ccccc2nc1/C=C/c1ccc(O)cc1	–	–	–	–	+
O=C1CN(CC(=O)Nc2cccc(Cl)c2Cl)c2ccccc2N1	–	–	–	–	+
CC1CCN(S(=O)(=O)c2ccc(NC(=O)Cn3nnc(-c4ccccc4)n3)cc2)CC1	–	–	37	–	–
Cc1ccc(C(=O)C[n+]2cccc3cc(C)ccc32)cc1	–	–	–	–	+
Cc1ccc(C(=O)N2CCN(C)CC2)cc1S(=O)(=O)N1CCCCCC1	–	–	–	–	–
Cc1sc2nc(CN3CCCCC3)nc(Cl)c2c1C	–	–	–	–	+
CCN(CC)S(=O)(=O)c1ccc2c(c1)nc(CCC(=O)Nc1ccc(N3CCOCC3)cc1)n2C	–	–	–	–	–
COc1cc(/C=C/C(=O)O)ccc1O	–	–	–	–	–
COc1cc(NC(=O)Cc2cccs2)c(C(=O)O)cc1OC	–	–	–	–	–
CC(=O)c1ccc(OCc2nnn(CC(=O)NS(=O)(=O)c3ccc(C)cc3)c2-c2ccccc2)cc1	–	–	–	–	–
COc1ccc(CNC(=O)CSc2ncn[nH]2)cc1OC	–	–	–	–	+
SMILES	EBI2 antag	MC4R antag cAMP	MC4R barr agon	Exocytosis inh	Myeloid diff 2
O=C(Nc1ccc2c(c1)OCO2)C1Cc2c(-c3ccc4c(c3)OCO4)ccnc2O1 (stereo not drawn)	–	–	–	–	–
COCCC(=O)N1CCC(Oc2ccc(C(=O)N3CCCCC3COC)cc2)CC1 (stereo not drawn)	–	–	–	–	–
CCOc1ccccc1Oc1cn[nH]c1-c1ccc(OCC(=O)NN)cc1O	–	–	–	–	+
COc1ccccc1Nc1nc(Cl)c(C=O)s1	–	–	–	–	+
CCN(CC)S(=O)(=O)c1ccc(S(=O)(=O)N(Cc2ccccn2)Cc2ccco2)cc1	–	–	–	–	–
CCOc1ccc(OCCC(=O)OCC(=O)NC2CCCCC2)cc1	–	–	–	–	–
O=C(COC(=O)c1cc(Br)ccc1O)Nc1ccc2c(c1)OCCO2	–	–	–	–	–
O=[N+]([O-])c1ccc(CSc2nnc(Cc3ccccc3)n2-c2ccc(F)cc2)cc1	–	–	–	–	+
COc1ccc(C(=O)C[C@@H]2OC3CCCCC3N2S(=O)(=O)c2ccc(C)cc2)cc1OC (stereo partly drawn)	–	·	·	–	–
O=C(CN1CCN(c2ccccn2)CC1)Nc1ccc(F)cc1F	–	–	–	–	–
O=C(NCC1CCCN(Cc2ccccc2F)C1)c1cccc(C(F)(F)F)c1 (stereo not drawn)	–	–	–	–	–
CCOC(=O)/C(=C/C=C1\Sc2cc(OCC)c(OCC)cc2N1CC)C(C)=O	–	–	–	–	+
O=C(OCCOc1ccccc1F)c1cccc(S(=O)(=O)N2CCOCC2)c1	–	–	–	–	+
Cc1ccc(C(=O)N2CCN(c3ccccn3)CC2)cc1	–	–	–	–	–
Cn1c(SCC(=O)Nc2ccccc2)nnc1-c1ccc(NC(=O)CCc2ccccc2)cc1	–	–	9.3	–	–
Cc1ccc(NC(=O)CSc2nnnn2-c2ccc3c(c2)OCO3)cc1C	–	–	–	–	+
COc1ccc(NC(=O)CCS(=O)(=O)c2ccc(Cl)cc2)cc1	–	–	–	–	+
C/C=C/C1=CC(=O)C[C@H](c2ccc(Cl)cc2)C1	–	–	–	–	–
CS(=O)(=O)c1ccc2nc(NC(=O)c3ccccc3)sc2c1	–	–	–	–	–
O=C(COc1ccc(Cl)cc1)N1CCN(c2ccc([N+](=O)[O-])c(N3CCCCC3)c2)CC1	78	–	–	–	–
Cc1cccc2[nH]c3c(N4CC=C(c5ccc(F)cc5)CC4)ncnc3c12	–	–	–	–	–
CCCCN(CC)CCNC(=O)c1cc2cc3ccc(Cl)cc3nc2o1	–	–	–	–	+
Cc1cc(C(F)(F)F)c2c(N)c(C(=O)NC3CC3)sc2n1	–	–	–	–	–
COc1ccc(N2CC(C(=O)Nc3nnc(SCC(=O)NCc4ccco4)s3)CC2=O)cc1 (stereo not drawn)	–	–	–	–	+
Nc1c(C(=O)Nc2nccs2)sc2nc(-c3cccs3)cc(C(F)(F)F)c12	–	–	–	–	+
O=C(Cc1ccccn1)c1ccc(F)cc1	–	–	–	–	–
O=C(NCCCn1ccnc1)c1ccc2nccnc2c1	–	–	–	–	+
COc1ccc(-n2nnnc2C(C2CC2)N2CCN(C/C=C/c3ccccc3)CC2)cc1 (stereo not drawn)	–	·	·	–	–
COc1ccc(OC)c(N=c2ssnc2Cl)c1	–	–	–	–	–
CN1/C(=C/C(=O)CSc2ccccc2C(=O)O)C(C)(C)c2ccccc21	–	–	–	–	+

From PubChem BioAssay
